Data from ChEMBL document CHEMBL1140263, “Structure-based design, synthesis, and study of potent inhibitors of beta-ketoacyl-acyl carrier protein synthase III as potential antimicrobial agents” (J Med Chem, 2005).
Converted amounts (≈) assume the structure as drawn.

Legend:
Staphylococcus aureus = assay: Minimum inhibitory concentration against Staphylococcus aureus MRSA 703; format: functional
Streptococcus pyogenes = assay: Minimum inhibitory concentration against Streptococcus pyogenes NZ131; format: functional
[1] = biological target: T1, Beta-ketoacyl-[acyl-carrier-protein] synthase III (Enterococcus faecalis (strain ATCC 700802 / V583), UniProt Q820T1); assay: Inhibitory concentration against Enterococcus faecalis beta-Ketoacyl-acyl carrier protein synthase III
T1 sequence (Q820T1 whole entry): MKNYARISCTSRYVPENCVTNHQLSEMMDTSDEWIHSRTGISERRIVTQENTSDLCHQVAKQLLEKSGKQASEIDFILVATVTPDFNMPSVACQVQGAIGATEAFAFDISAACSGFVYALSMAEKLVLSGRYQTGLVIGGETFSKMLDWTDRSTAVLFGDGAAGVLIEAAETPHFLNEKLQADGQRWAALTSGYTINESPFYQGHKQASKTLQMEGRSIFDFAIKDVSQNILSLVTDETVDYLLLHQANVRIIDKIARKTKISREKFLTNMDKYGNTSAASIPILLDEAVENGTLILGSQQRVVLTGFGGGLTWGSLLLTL
Procedure, shortened: (§1)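 Coupled FabD/FabH radiometric assay with His-tagged or tagless FabH expressed in E. coli BL21(DE3). The mix held 100 mM sodium phosphate pH 7.0, 2 mM DTT, 1 mM MgCl₂, 12.5 µM E. coli holo-ACP, 10 nM FabD and 3-5 nM FabH. Malonyl-CoA was added for 1 min, then acetyl-CoA plus [³H]acetyl-CoA, NADH and NADPH for 19 min. TCA-precipitated protein was counted by liquid scintillation; DMSO ≤2% final.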

Neisseria meningitidis = assay: Minimum inhibitory concentration against Neisseria meningitides MC58 in presence of membrane permeablizing agent polymyxin B; format: functional
[2] = Minimum inhibitory concentration against Enterococcus faecalis VRE 583; format: functional, Enterococcus faecalis V583
Escherichia coli = assay: Minimum inhibitory concentration against Escherichia coli TolC- mutant in presence of membrane permeablizing agent polymyxin B; format: functional
Streptococcus pneumoniae = assay: Minimum inhibitory concentration against Streptococcus pneumonia ATCC 6301; format: functional
[3] = biological target: T2, Beta-ketoacyl-[acyl-carrier-protein] synthase III (Haemophilus influenzae (strain ATCC 51907 / DSM 11121 / KW20 / Rd), UniProt P43711); assay: Inhibitory concentration against Haemophilus influenzae beta-Ketoacyl-acyl carrier protein synthase III; procedure, shortened: as §1
T2 sequence (P43711 whole entry): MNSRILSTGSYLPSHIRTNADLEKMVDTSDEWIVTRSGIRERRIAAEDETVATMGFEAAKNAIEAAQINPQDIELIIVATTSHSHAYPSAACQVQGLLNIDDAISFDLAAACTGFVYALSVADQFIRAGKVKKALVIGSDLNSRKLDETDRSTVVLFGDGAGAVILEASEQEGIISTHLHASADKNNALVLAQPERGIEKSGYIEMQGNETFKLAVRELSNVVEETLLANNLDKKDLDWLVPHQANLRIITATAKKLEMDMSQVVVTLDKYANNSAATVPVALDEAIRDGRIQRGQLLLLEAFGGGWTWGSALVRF

[4] = biological target: T3, Beta-ketoacyl-[acyl-carrier-protein] synthase III (Staphylococcus aureus subsp. aureus Mu50, UniProt P68795); assay: Inhibitory concentration against Staphylococcus aureus beta-Ketoacyl-acyl carrier protein synthase III
T3 sequence (P68795 whole entry): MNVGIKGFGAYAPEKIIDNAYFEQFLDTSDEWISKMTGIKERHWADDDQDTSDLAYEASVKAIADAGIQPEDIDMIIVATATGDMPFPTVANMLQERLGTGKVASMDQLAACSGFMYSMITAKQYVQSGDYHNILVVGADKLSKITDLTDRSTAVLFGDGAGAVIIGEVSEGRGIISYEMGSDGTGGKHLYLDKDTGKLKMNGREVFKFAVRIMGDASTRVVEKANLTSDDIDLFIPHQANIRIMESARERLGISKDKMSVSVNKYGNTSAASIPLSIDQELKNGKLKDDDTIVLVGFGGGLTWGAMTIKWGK
Procedure, shortened: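 Coupled FabD/FabH radiometric assay, 100 µL final, pH 7.0: 100 mM sodium phosphate, 2 mM DTT, 1 mM MgCl2, 12.5 µM E. coli holo-ACP, 10 nM FabD, 20 nM S. aureus FabH (His-tagged or tagless, expressed in E. coli BL21(DE3)). FabD started with malonyl-CoA for 1 min. Acetyl-CoA plus [3H]acetyl-CoA, NADH and NADPH then added; FabH reaction 19 min. Stopped with TCA; pellet counted by liquid scintillation. DMSO ≤2% final.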

[5] = biological target: T4, Beta-ketoacyl-[acyl-carrier-protein] synthase III (Streptococcus pyogenes serotype M3 (strain ATCC BAA-595 / MGAS315), UniProt P0DB00); assay: Inhibitory concentration against Streptococcus pyogenes beta-Ketoacyl-acyl carrier protein synthase III
T4 sequence (P0DB00 whole entry): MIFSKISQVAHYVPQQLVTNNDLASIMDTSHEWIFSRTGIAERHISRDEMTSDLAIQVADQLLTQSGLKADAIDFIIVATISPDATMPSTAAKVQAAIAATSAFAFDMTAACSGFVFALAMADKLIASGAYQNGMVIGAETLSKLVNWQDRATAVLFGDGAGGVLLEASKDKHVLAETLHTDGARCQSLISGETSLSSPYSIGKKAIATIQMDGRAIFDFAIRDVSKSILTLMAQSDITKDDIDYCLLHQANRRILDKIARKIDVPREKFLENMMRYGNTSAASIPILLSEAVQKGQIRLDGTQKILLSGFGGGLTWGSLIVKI
Procedure, shortened: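 S. pyogenes FabH (10 nM, His-tagged or tagless, expressed in E. coli BL21(DE3)) was run in a coupled assay with 10 nM FabD, 12.5 µM holo-ACP, 100 mM sodium phosphate pH 7.0, 2 mM DTT and 1 mM MgCl₂. Malonyl-CoA was added for 1 min, then [³H]acetyl-CoA/acetyl-CoA with NADH and NADPH for 19 min. The reaction was stopped with cold TCA and the pellet read by scintillation. Inhibitor DMSO ≤2%.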

O=C(Nc1ccccc1C(=O)O)c1ccc(-c2ccc(C(F)(F)F)cc2)c(Oc2ccccc2)c1
MIC (Staphylococcus aureus): 5.6 µg/mL (≈ 11.7 µM) | MIC (Streptococcus pyogenes): 2.8 µg/mL (≈ 5.86 µM) | IC50 [1]: 96 nM | MIC (Neisseria meningitidis): 1.4 µg/mL | MIC [2]: 5.6 µg/mL (≈ 11.7 µM) | MIC (Escherichia coli): 0.7 µg/mL | MIC (Streptococcus pneumoniae): 0.7 µg/mL (≈ 1.47 µM)

CS(=O)(=O)c1ccc(-c2ccc(C(=O)Nc3ccccc3C(=O)O)cc2Oc2ccccc2)cc1
IC50 [3]: > 100 µM | MIC (Staphylococcus aureus): 45 µg/mL (≈ 92.3 µM) | IC50 [4]: 24 µM | MIC (Streptococcus pyogenes): 22 µg/mL (≈ 45.1 µM) | IC50 [1]: 28 nM | MIC (Neisseria meningitidis): 5.6 µg/mL | IC50 [5]: 3 nM | MIC [2]: > 45 µg/mL | MIC (Escherichia coli): 5.6 µg/mL | MIC (Streptococcus pneumoniae): 45 µg/mL (≈ 92.3 µM)

O=C(Nc1ccccc1C(=O)O)c1cccc(Oc2ccccc2)c1
IC50 [1]: 2700 nM

O=C(Nc1ccccc1C(=O)O)c1cccc(Oc2ccncc2)c1
IC50 [1]: 10000 nM

O=C(Nc1cccc(F)c1C(=O)O)c1cccc(Oc2ccccc2)c1
IC50 [1]: 6000 nM

O=C(Nc1ccccc1C(=O)O)c1ccc(-c2ccc(F)c(F)c2)c(Oc2ccccc2)c1
IC50 [1]: 330 nM

O=C(Nc1ccccc1C(=O)O)c1ccc(-c2ccc(F)c(Cl)c2)c(Oc2ccccc2)c1
IC50 [1]: 570 nM

O=C(Nc1ccccc1C(=O)O)c1ccc(N2CCSCC2)c(Oc2ccccc2)c1
IC50 [1]: 1200 nM

CC1CC(C)CN(c2ccc(C(=O)Nc3ccccc3C(=O)O)cc2Oc2ccccc2)C1 (stereo not given)
MIC (Staphylococcus aureus): 5.6 µg/mL (≈ 12.6 µM) | MIC (Streptococcus pyogenes): 2.8 µg/mL (≈ 6.3 µM) | IC50 [1]: 270 nM | MIC (Neisseria meningitidis): 2.8 µg/mL | MIC [2]: 11.3 µg/mL (≈ 25.4 µM) | MIC (Escherichia coli): 5.6 µg/mL | MIC (Streptococcus pneumoniae): 2.8 µg/mL (≈ 6.3 µM)

O=C(Nc1cccc(O)c1C(=O)O)c1cccc(Oc2ccccc2)c1
IC50 [1]: 410 nM

O=C(Nc1cccnc1C(=O)O)c1cccc(Oc2ccccc2)c1
IC50 [1]: 290000 nM

CCN(CC)S(=O)(=O)c1cc(C(=O)Nc2ccccc2C(=O)O)ccc1OC
IC50 [1]: 11400 nM

Cc1cc(-c2ccc(C(=O)Nc3ccccc3C(=O)O)cc2Oc2ccccc2)ccc1F
MIC (Staphylococcus aureus): 5.6 µg/mL (≈ 12.7 µM) | MIC (Streptococcus pyogenes): 2.8 µg/mL (≈ 6.34 µM) | IC50 [1]: 240 nM | MIC (Neisseria meningitidis): 0.7 µg/mL | MIC [2]: 2.8 µg/mL (≈ 6.34 µM) | MIC (Escherichia coli): 0.7 µg/mL | MIC (Streptococcus pneumoniae): 0.7 µg/mL (≈ 1.59 µM)

O=C(O)c1ccc(-c2ccc(C(=O)Nc3ccccc3C(=O)O)cc2Oc2ccccc2)cc1
IC50 [1]: 2100 nM

CC(C)c1cccc(-c2ccc(C(=O)Nc3ccccc3C(=O)O)cc2Oc2ccccc2)c1
MIC (Staphylococcus aureus): 5.6 µg/mL (≈ 12.4 µM) | MIC (Streptococcus pyogenes): 2.8 µg/mL (≈ 6.2 µM) | IC50 [1]: 790 nM | MIC (Neisseria meningitidis): 1.4 µg/mL | MIC [2]: 5.6 µg/mL (≈ 12.4 µM) | MIC (Escherichia coli): 2.8 µg/mL | MIC (Streptococcus pneumoniae): 1.4 µg/mL (≈ 3.1 µM)

O=C(Nc1ccccc1C(=O)O)c1ccc(-c2cn[nH]c2)c(Oc2ccccc2)c1
IC50 [1]: 22000 nM

O=C(Nc1ccsc1C(=O)O)c1cccc(Oc2ccccc2)c1
IC50 [1]: 10100 nM

O=C(Nc1sccc1C(=O)O)c1cccc(Oc2ccccc2)c1
IC50 [1]: 43000 nM

O=C(Nc1ccccc1C(=O)O)c1ccc(N2CCCCC2)c(Oc2ccccc2)c1
IC50 [1]: 290 nM

O=C(Nc1ccccc1C(=O)O)c1ccc(-c2ccc(O)cc2)c(Oc2ccccc2)c1
IC50 [1]: 410 nM

CCN(CC)S(=O)(=O)c1cc(C(=O)Nc2ccccc2C(=O)O)cc(C)c1Br
IC50 [1]: 160000 nM

O=C(Nc1cccc(O)c1C(=O)O)c1ccc(Br)c(Oc2ccccc2)c1
IC50 [3]: 20 µM | MIC (Staphylococcus aureus): 45 µg/mL (≈ 105 µM) | IC50 [4]: 12.3 µM | MIC (Streptococcus pyogenes): 11.3 µg/mL (≈ 26.4 µM) | IC50 [1]: 62 nM | MIC (Neisseria meningitidis): 2.8 µg/mL | IC50 [5]: 34 nM | MIC [2]: > 45 µg/mL | MIC (Escherichia coli): 2.8 µg/mL | MIC (Streptococcus pneumoniae): 45 µg/mL (≈ 105 µM)

O=C(Nc1ccccc1C(=O)O)c1ccc(N2CCOCC2)c(Oc2ccccc2)c1
IC50 [1]: 3200 nM
